Screening data: PubChem, several laboratories
TDP2 inh: TDP2 (human) inhibition, absorbance primary screen; O95551; recombinant TDP2, T5PNP hydrolysis, p-nitrophenol absorbance 415 nm; inhibition, % at 12.8 µM; 0.34% of 370,000 active; AID 720702;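 active means inhibition above the mean of all tested compounds plus 3 SD, set per campaign, cut at about 25% in these data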;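 further: 0% = DMSO with enzyme and 100% = buffer with substrate but no TDP2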
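System – recombinant human TDP2 · Amount – 120 nM TDP2 per well · Buffer or medium – Mg2+-containing Tris-HCl buffer, pH 7.5 · Reagent – T5PNP substrate, 5 mM · Dosing – 12.8 µM single point, 1% DMSO · Incubation – 2 h at 37 °C · Measured by – epi absorbance · Read-out basis – percent inhibition · Benchmarks – high control without enzyme, low control DMSO plus TDP2 · Repeats – singlicate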
PAFAH2 inh: inhibitors of human PAFAH2; Q99487; recombinant PAFAH2, FP-rhodamine activity probe, fluorescence polarization; inhibition, % at 3.39 µM; 0.99% of 340,000 active;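 active means inhibition above the mean over all tested compounds plus 3 SD, cut at about 30% in these data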;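 further: inhibitors block probe labeling of enzyme so polarization drops; 0% = enzyme with DMSO and 100% = wells lacking PAFAH2 protein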
Apaf-1 inh: human Apaf-1 inhibition; O14727; reconstituted apoptosome caspase-3 activity, DEVD-Rh110 fluorescence; inhibition, % at 20 µM; 0.71% of 330,000 active; active means inhibition of at least 40% at 20 µM;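 further: plate controls were DMSO wells for no effect and DEVD-CHO caspase inhibitor wells for full effect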
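System – cell-free apoptosome with Apaf-1, procaspase-3 and caspase-9 · Buffer or medium – pH 7.5 Hepes buffer with CHAPS, BSA, DTT · Also added – cytochrome c with DEVD-Rh110 · Times – 30 min compound preincubation, 50 min activation, room temperature · Technique – Rh110 fluorescence intensity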
PAFAH1B2 FP inh: inhibitors of human PAFAH1B2; P68402; recombinant PAFAH1B2, FP-rhodamine activity probe, fluorescence polarization; inhibition, % at 3.39 µM; 1.2% of 340,000 active;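 active means inhibition above the mean of all tested compounds plus 3 SD, cut at about 24% in these data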;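 further: 0% = enzyme with DMSO and 100% = wells lacking PAFAH1B2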
Target sequence (P68402 whole entry, looked up): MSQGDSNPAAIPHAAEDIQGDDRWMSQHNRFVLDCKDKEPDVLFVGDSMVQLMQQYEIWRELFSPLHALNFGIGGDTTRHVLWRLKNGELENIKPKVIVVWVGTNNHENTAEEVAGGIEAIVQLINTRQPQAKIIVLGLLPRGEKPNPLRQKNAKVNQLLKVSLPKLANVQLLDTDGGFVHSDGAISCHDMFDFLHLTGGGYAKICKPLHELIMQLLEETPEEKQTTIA
PAFAH1B3 inh: PAFAH1B3 (human) inhibition | inhibition, % at 3.39 µM | recombinant PAFAH1B3, FP-rhodamine probe, fluorescence polarization | 0.28% of 340,000 active | Q15102;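 active means inhibition above the screen-wide average of all tested compounds plus 3 SD, cut at about 25% in these data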;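 further: 0% = enzyme with DMSO only and 100% = wells lacking PAFAH1B3 protein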
Target sequence (Q15102 whole entry, looked up): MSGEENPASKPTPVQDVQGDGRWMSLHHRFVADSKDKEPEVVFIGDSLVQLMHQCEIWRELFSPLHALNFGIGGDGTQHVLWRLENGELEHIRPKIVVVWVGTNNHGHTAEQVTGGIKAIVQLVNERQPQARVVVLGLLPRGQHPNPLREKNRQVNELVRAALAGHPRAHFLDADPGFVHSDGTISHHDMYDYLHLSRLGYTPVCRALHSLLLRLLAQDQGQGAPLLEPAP
PAFAH2 FP conf: confirmation of human PAFAH2 inhibitors; 65% of 2,300 active; shares compounds with PAFAH2 inh; recombinant PAFAH2, FP-rhodamine activity probe, fluorescence polarization; inhibition, % at 3.39 µM; AID 493030;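 active means mean inhibition over three repeats above a set limit taken from the earlier primary screen, cut at about 30% in these data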;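 further: inhibitor blocks binding of rhodamine activity probe so polarization falls; 0% = enzyme with DMSO and 100% = wells lacking PAFAH2 protein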
Numbers without * were called inactive; nt = not tested or not shown. Sampled rows, rich in hits. Any-hit rate of the full collection: about 2.3%.

SMILES | TDP2 inh | PAFAH2 inh | Apaf-1 inh | PAFAH1B2 FP inh | PAFAH1B3 inh | PAFAH2 FP conf
Oc1[nH]c2ccccc2c1N=Nc1nc2ccccc2s1 | -14 | 52* | 8 | 7 | -3 | 20
COc1cccc(/C=C/C(=O)OCC(=O)NCC2CCCO2)c1 (stereo unspecified) | 1 | 13 | -4 | -1 | -2 | nt
COc1ccccc1NC(=O)COC(=O)c1c[nH]c2ccccc12 | 3 | 19 | -2 | -1 | 6 | nt
Cc1ccnc(N=Cc2nc(-c3ccccc3Br)oc2O)c1 | 6 | 63* | -3 | 2 | 10 | 60*
O=S1(=O)c2ccc(Br)cc2OC[C@@H](Cc2ccccc2)N1Cc1cn(Cc2ccc(Cl)cc2)nn1 | 4 | nt | nt | nt | nt | nt
CC(=O)c1ccc(NC(=O)COC(=O)/C=C/c2cccs2)cc1 | 0 | 57* | 10 | 9 | 5 | 46*
O=C(OCC(=O)C12CC3CC(CC(C3)C1)C2)c1ccc(CO)cc1 | 1 | 80* | 4 | 18 | 5 | 83*
CC(C)(C)S(=O)N1C[C@@H]2CC(=O)C(c3ccccc3)=C2[C@H]1CCO (stereo partly specified) | -7 | nt | nt | nt | nt | nt
CC1CCCN(C(=O)COC(=O)c2ccc3[nH]c4c(c3c2)CCCC4)C1 (stereo unspecified) | -9 | 41* | 26 | 5 | -2 | 26
N#CCC(=O)Nc1ccc(C(=O)OCC(=O)NC2CCCCCC2)cc1 | 3 | 83* | -9 | 3 | 4 | 84*
COC(=O)CCC(=O)OC1(C)C(=O)C2=CN(c3ccc(OC)cc3)C(c3ccc(OC)cc3)=CC2=C(Br)C1=O (stereo unspecified) | nt | 7 | 27 | -1 | 6 | nt
COc1ccc(OC)c(/C=C/C(=O)OCC(=O)NCc2cccs2)c1 | 5 | 46* | 16 | 3 | 9 | 50*
O=C(NC1CCCCN(Cc2cccc(F)c2)C1=O)c1cccc(C(F)(F)F)c1 (stereo unspecified) | -1 | nt | nt | nt | nt | nt
COc1cccc(/C=C/C(=O)OCC(=O)NCCC2=CCCCC2)c1OC | -1 | 66* | 8 | -1 | -1 | 55*
Cc1c(NC(=O)C23CC4CC(CC(C4)C2)C3)c(=O)n(-c2ccccc2)n1C | -3 | 11 | -13 | 8 | 2 | nt
CCc1cc2c(=O)oc(-c3ccc(Br)cc3)nc2s1 | -3 | 78* | 15 | -2 | 0 | 67*
O=C(NCC(=O)N1CCc2ccccc2C1)c1ccccc1Cl | 15 | 3 | nt | 1 | 3 | nt
Cc1sc2nc(-c3ccc(Br)cc3)oc(=O)c2c1C | nt | 49* | 1 | 7 | 9 | 36*
CC(C)(C)OC(=O)C[C@H]1C/C=C\C[C@@H](CC(=O)N[C@H](CO)Cc2ccccc2)C(=O)NC[C@H](c2ccccc2)OC1=O | -1 | 52* | 3 | 10 | 0 | 8
COc1ccc(-n2nc3c(N4CCC(C(=O)NCCc5ccccc5C)CC4)nnc(C)c3c2C)cc1 | nt | 1 | 23 | 3 | -1 | nt
CC(C)CNC(=O)OCc1cn(Cc2cc(F)cc(F)c2)nn1 | 2 | nt | nt | nt | nt | nt
Cc1cc(-c2n[nH]c(=S)n2N=Cc2c3ccccc3cc3ccccc23)n[nH]1 | 0 | nt | nt | nt | nt | nt
CCn1c2ccccc2c2cc(/C=N/NC(=O)c3ccccc3)ccc21 | -8 | -14 | 21 | 1 | -8 | nt
COC[C@H]1CCCN1c1ccc2c(c1)O[C@H](C)CCN(C1CC1)S2(=O)=O | -3 | nt | nt | nt | nt | nt
CNS(=O)(=O)c1cccc(C(=O)OCC(=O)NC2CCCC2)c1 | -23 | 46* | 3 | -3 | 8 | 28
SMILES | TDP2 inh | PAFAH2 inh | Apaf-1 inh | PAFAH1B2 FP inh | PAFAH1B3 inh | PAFAH2 FP conf
CC1=NN(c2ccccc2)C(=O)C1N=Nc1ccccc1 (stereo unspecified) | -6 | 6 | 7 | 1 | 7 | nt
Clc1ccc([C@H]2OC[C@@]3(CNCCc4c[nH]c5ccccc45)CS[C@H](c4ccc(Cl)cc4)N23)cc1 | -4 | nt | nt | nt | nt | nt
O=C(COC(=O)C1CC1)Nc1ccc(N=Nc2ccccc2)cc1 | -4 | 85* | 7 | 3 | 4 | 78*
COc1ccc(C(=O)O/N=C(\N)Cc2cccs2)cc1OC | 12 | 79* | 6 | 2 | 6 | 76*
COc1ccc([C@@H]2CC=C(C(=O)O)[C@H](c3ccc(C(C)(C)C)cc3)N2S(=O)(=O)c2ccc(C)cc2)cc1OC | 3 | -3 | 24 | 13 | -2 | nt
COc1cc(NCc2ccccc2O)c2ncccc2c1 | -2 | 1 | 18 | 3 | 12 | nt
CCOc1ccccc1-n1nnnc1SCC(=O)N1CCCC1=O | 6 | 66* | -9 | 2 | 17 | 56*
O=C(O)c1cccc(N/N=C/C2=C(Cl)c3cc(Cl)ccc3SC2)c1 | -6 | 36* | nt | 15 | 17 | 15
O=c1oc(/C=C/c2ccccc2)nc2sc3c(c12)CCC3 | -4 | 66* | 11 | 0 | 15 | 60*
CC(=O)c1c(C)[nH]c(C(=O)OCC(=O)Nc2ccccc2Cl)c1C | 11 | 33* | -2 | 1 | 10 | 20
C#CCN1CC(N(C)CCOC(=O)c2occ3ccccc23)CS1(=O)=O (stereo unspecified) | 6 | nt | nt | nt | nt | nt
O=C(OCc1nnc(-c2ccc(Cl)cc2)o1)c1ccc(O)cc1 | 1 | 75* | 6 | 1 | 2 | 68*
O=C(COC(=O)c1cccs1)Nc1cccc(S(=O)(=O)NC2=NCCCCC2)c1 | -14 | 48* | -10 | 5 | 8 | 36*
O=c1oc(-c2ccccc2)nc2sc3c(c12)CCCC3 | 6 | 49* | 5 | -1 | 6 | 37*
Cc1ccc(S(=O)(=O)CCC(=O)OCC(=O)N(C)CC(=O)Nc2ccc(F)cc2)cc1 | -7 | 1 | 4 | 0 | 9 | nt
CCCCN=C(N)NC(=O)c1ccccc1 | 2 | nt | nt | nt | nt | nt
Cc1ccc(S(=O)(=O)NC(C)CCc2ccccc2)cc1C(N)=O (stereo unspecified) | 0 | -5 | 3 | 12 | 3 | nt
CC1CCN(C(=O)c2cccc(S(=O)(=O)N3CCN(c4ccccc4)CC3)c2)CC1 | 14 | 1 | 15 | -1 | 2 | nt
O=C(NC(=S)NNC(=O)c1ccccc1O)c1ccco1 | -10 | 53* | nt | 8 | 8 | 42*
O=C(COC(=O)C1CC1)Nc1ncc(Cl)cc1Cl | -8 | 30* | 6 | 5 | 12 | 18
COc1ccc(C(=O)O/N=C(/c2ccccc2)c2ccncc2)cc1 | 1 | 78* | 4 | -2 | 3 | 71*
C[C@@H](NC(=O)C[C@H]1CC[C@H]2[C@@H](COc3ccc(NC(=O)Nc4ccccc4)cc3C(=O)N2C)O1)c1ccccc1 | 0 | nt | nt | nt | nt | nt
O=c1c2c(nc3c(-c4cccc5ccccc45)c[nH]n13)CCC2 | 5 | 68* | 7 | 1 | 6 | 69*
CCCCCCCCCCCCN1[C@@H](CC(C)=O)c2cc(C(F)(F)F)ccc2S1(=O)=O | 6 | -10 | 21 | 5 | 5 | nt
